Measured values from ChEMBL document CHEMBL4393701, “Appendix A. dithioloquinolinethiones as new potential multitargeted antibacterial and antifungal agents: Synthesis, biological evaluation and molecular docking studies” (2019).
Converted amounts (≈) assume the structure as drawn.

Tests used:
Aspergillus niger [1] = test: Fungicidal activity against Aspergillus niger ATCC 6275 incubated for 72 hrs followed by sub-culturing on broth malt medium and measured after 72 hrs; format: functional; settings: ATCC 6275, 72 h
Method in brief: (§1)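 After 72 h exposure in malt broth, 2 µL from test wells was subcultured into wells holding 100 µL broth and incubated a further 72 h at 28 °C. MFC is the lowest concentration with no visible growth, taken as 99.5% kill of the original inoculum. Three independent experiments in duplicate.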

Penicillium cyclopium [2] = test: Fungicidal activity against Penicillium verrucosum var. cyclopium food isolate incubated for 72 hrs followed by sub-culturing on broth malt medium and measured after 72 hrs; format: functional; method in brief: as §1
Aspergillus ochraceus [3] = test: Antifungal activity against Aspergillus ochraceus ATCC 12066 after 72 hrs by microdilution technique; format: functional; settings: ATCC 12066, 72 h
Method in brief: (§2)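 Spores were washed off malt agar with 0.85% saline containing 0.1% Tween 80 and adjusted to about 1.0×10^5 per well. Compounds in 5% DMSO were serially diluted (0.001-1.0 mg/ml) in malt broth with inoculum. Plates were shaken at 160 rpm for 72 h at 28 °C. MIC is the lowest concentration without visible growth under a binocular microscope. Three independent experiments in duplicate.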

Micrococcus flavus [4] = test: Bactericidal activity against Micrococcus flavus ATCC 10240 incubated for 24 hrs followed by re-plating on tryptic soy broth; format: functional; settings: ATCC 10240, 24 h
Method in brief: (§3)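 Bacteria were grown in tryptic soy broth, 1.0×10^4 CFU per well, with compounds in 5% DMSO at 0.001-1.0 mg/ml for 24 h at 37 °C. Then 10 µL was subcultured into fresh TSB. MBC is the lowest concentration showing no growth after subculture, taken as 99.5% kill of the original inoculum. Duplicates, repeated three times.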

Aspergillus versicolor [5] = test: Fungicidal activity against Aspergillus versicolor ATCC 11730 incubated for 72 hrs followed by sub-culturing on broth malt medium and measured after 72 hrs; format: functional; settings: ATCC 11730, 72 h; method in brief: as §1
Aspergillus niger [6] = test: Antifungal activity against Aspergillus niger ATCC 6275 after 72 hrs by microdilution technique; format: functional; settings: ATCC 6275, 72 h; method in brief: as §2
Salmonella typhimurium [7] = test: Antibacterial activity against Salmonella typhimurium ATCC 13311 after 24 hrs by iodonitrotetrazolium chloride dye based microdilution method; format: functional, Salmonella enterica subsp. enterica serovar Typhimurium; settings: Salmonella enterica, ATCC 13311, 24 h
Method in brief: (§4)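 Fresh overnight cultures adjusted spectrophotometrically to 1×10^5 CFU/mL, giving 1.0×10^4 CFU per well in tryptic soy broth. Compounds were dissolved in 5% DMSO and tested at 0.001-1.0 mg/ml by serial dilution; 5% DMSO was the negative control. After 24 h at 37 °C, 0.2 mg/mL INT solution was added for 30 min at 37 °C and OD read at 655 nm. MIC is the lowest concentration giving significant growth inhibition versus the positive control. Duplicates, repeated three times.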

Escherichia coli [8] = test: Bactericidal activity against Escherichia coli ATCC 35210 incubated for 24 hrs followed by re-plating on tryptic soy broth; format: functional; settings: ATCC 35210, 24 h; method in brief: as §3
Trichoderma viride [9] = test: Antifungal activity against Trichoderma viride IAM 5061 after 72 hrs by microdilution technique; format: functional; settings: IAM 5061, 72 h; method in brief: as §2
Penicillium ochrochloron [10] = test: Fungicidal activity against Penicillium ochrochloron ATCC 9112 incubated for 72 hrs followed by sub-culturing on broth malt medium and measured after 72 hrs; format: functional; settings: ATCC 9112, 72 h; method in brief: as §1
Listeria monocytogenes [11] = test: Antibacterial activity against Listeria monocytogenes NCTC 7973 after 24 hrs by iodonitrotetrazolium chloride dye based microdilution method; format: functional; settings: NCTC 7973, 24 h; method in brief: as §4
Bacillus cereus [12] = test: Antibacterial activity against Bacillus cereus clinical isolate after 24 hrs by iodonitrotetrazolium chloride dye based microdilution assay; format: functional; method in brief: as §4
[13] = Antifungal activity against Penicillium funiculosum ATCC 36839 after 72 hrs by microdilution technique; format: functional; settings: Talaromyces pinophilus, ATCC 36839, 72 h; method in brief: as §2
Enterobacter cloacae [14] = test: Bactericidal activity against Enterobacter cloacae incubated for 24 hrs followed by re-plating on tryptic soy broth; format: functional; method in brief: as §3
Bacillus cereus [15] = test: Bactericidal activity against Bacillus cereus clinical isolate incubated for 24 hrs followed by re-plating on tryptic soy broth; format: functional; method in brief: as §3
[16] = Fungicidal activity against Penicillium funiculosum ATCC 36839 incubated for 72 hrs followed by sub-culturing on broth malt medium and measured after 72 hrs; format: functional; settings: Talaromyces pinophilus, ATCC 36839, 72 h; method in brief: as §1
Penicillium ochrochloron [17] = test: Antifungal activity against Penicillium ochrochloron ATCC 9112 after 72 hrs by microdilution technique; format: functional; settings: ATCC 9112, 72 h; method in brief: as §2
Staphylococcus aureus [18] = test: Bactericidal activity against Staphylococcus aureus ATCC 6538 incubated for 24 hrs followed by re-plating on tryptic soy broth; format: functional; settings: ATCC 6538, 24 h; method in brief: as §3
Escherichia coli [19] = test: Antibacterial activity against Escherichia coli ATCC 35210 after 24 hrs by iodonitrotetrazolium chloride dye based microdilution method; format: functional; settings: ATCC 35210, 24 h; method in brief: as §4
Enterobacter cloacae [20] = test: Antibacterial activity against Enterobacter cloacae clinical isolate after 24 hrs by iodonitrotetrazolium chloride dye based microdilution method; format: functional; method in brief: as §4
Listeria monocytogenes [21] = test: Bactericidal activity against Listeria monocytogenes NCTC 7973 incubated for 24 hrs followed by re-plating on tryptic soy broth; format: functional; settings: NCTC 7973, 24 h; method in brief: as §3
Trichoderma viride [22] = test: Fungicidal activity against Trichoderma viride IAM 5061 incubated for 72 hrs followed by sub-culturing on broth malt medium and measured after 72 hrs; format: functional; settings: IAM 5061, 72 h; method in brief: as §1
Penicillium cyclopium [23] = test: Antifungal activity against Penicillium verrucosum var. cyclopium food isolate after 72 hrs by microdilution technique; format: functional; method in brief: as §2
Aspergillus fumigatus [24] = test: Antifungal activity against Aspergillus fumigatus ATCC 1022 after 72 hrs by microdilution technique; format: functional; settings: ATCC 1022, 72 h; method in brief: as §2
Pseudomonas aeruginosa [25] = test: Bactericidal activity against Pseudomonas aeruginosa ATCC 27853 incubated for 24 hrs followed by re-plating on tryptic soy broth; format: functional; settings: ATCC 27853, 24 h; method in brief: as §3
Pseudomonas aeruginosa [26] = test: Antibacterial activity against Pseudomonas aeruginosa ATCC 27853 after 24 hrs by iodonitrotetrazolium chloride dye based microdilution method; format: functional; settings: ATCC 27853, 24 h; method in brief: as §4
Aspergillus ochraceus [27] = test: Fungicidal activity against Aspergillus ochraceus ATCC 12066 incubated for 72 hrs followed by sub-culturing on broth malt medium and measured after 72 hrs; format: functional; settings: ATCC 12066, 72 h; method in brief: as §1
Aspergillus fumigatus [28] = test: Fungicidal activity against Aspergillus fumigatus ATCC 1022 incubated for 72 hrs followed by sub-culturing on broth malt medium and measured after 72 hrs; format: functional; settings: ATCC 1022, 72 h; method in brief: as §1
Staphylococcus aureus [29] = test: Antibacterial activity against Staphylococcus aureus ATCC 6538 after 24 hrs by iodonitrotetrazolium chloride dye based microdilution method; format: functional; settings: ATCC 6538, 24 h; method in brief: as §4
Salmonella typhimurium [30] = test: Bactericidal activity against Salmonella typhimurium ATCC 13311 incubated for 24 hrs followed by re-plating on tryptic soy broth; format: functional, Salmonella enterica subsp. enterica serovar Typhimurium; settings: Salmonella enterica, ATCC 13311, 24 h; method in brief: as §3
Aspergillus versicolor [31] = test: Antifungal activity against Aspergillus versicolor ATCC 11730 after 72 hrs by microdilution method; format: functional; settings: ATCC 11730, 72 h; method in brief: as §2
Micrococcus flavus [32] = test: Antibacterial activity against Micrococcus flavus ATCC 10240 after 24 hrs by iodonitrotetrazolium chloride dye based microdilution method; format: functional; settings: ATCC 10240, 24 h; method in brief: as §4

Row | SMILES | MFC (Aspergillus niger [1]) [×10⁻² mM] | MFC (Penicillium cyclopium [2]) [×10⁻² mM] | MIC (Aspergillus ochraceus [3]) [×10⁻² mM] | MBC (Micrococcus flavus [4]) [µM] | MFC (Aspergillus versicolor [5]) [×10⁻² mM] | MIC (Aspergillus niger [6]) [×10⁻² mM] | MIC (Salmonella typhimurium [7]) [µM] | MBC (Escherichia coli [8]) [µM] | MIC (Trichoderma viride [9]) [×10⁻² mM] | MFC (Penicillium ochrochloron [10]) [×10⁻² mM] | MIC (Listeria monocytogenes [11]) [µM] | MIC (Bacillus cereus [12]) [µM] | MIC [13] [×10⁻² mM] | MBC (Enterobacter cloacae [14]) [µM] | MBC (Bacillus cereus [15]) [µM] | MFC [16] [×10⁻² mM] | MIC (Penicillium ochrochloron [17]) [×10⁻² mM] | MBC (Staphylococcus aureus [18]) [µM] | MIC (Escherichia coli [19]) [µM] | MIC (Enterobacter cloacae [20]) [µM] | also measured
1 | Cc1ccc2c(c1)-c1c(ssc1=S)C(C)(C)N2C(=O)CSc1nn(-c2ccccc2)c(=S)s1 | 5.5 | 44 | 1.47 | 55 (≈ 30 µg/mL) | 44 | 2.02 | 27.5 (≈ 15 µg/mL) | 55 (≈ 30 µg/mL) | 1.1 | 5.5 | 27.5 (≈ 15 µg/mL) | 27.5 (≈ 15 µg/mL) | 2.75 | 55 (≈ 30 µg/mL) | 55 (≈ 30 µg/mL) | 5.5 | 2.75 | 55 (≈ 30 µg/mL) | 27.5 (≈ 15 µg/mL) | 27.5 (≈ 15 µg/mL) | MBC (Listeria monocytogenes [21]): 55 µM (≈ 30 µg/mL); MFC (Trichoderma viride [22]): 1.47 ×10⁻² mM; MIC (Penicillium cyclopium [23]): 22 ×10⁻² mM; MIC (Aspergillus fumigatus [24]): 8.24 ×10⁻² mM; MBC (Pseudomonas aeruginosa [25]): 55 µM (≈ 30 µg/mL); MIC (Pseudomonas aeruginosa [26]): 27.5 µM (≈ 15 µg/mL); MFC (Aspergillus ochraceus [27]): 2.75 ×10⁻² mM; MFC (Aspergillus fumigatus [28]): 22 ×10⁻² mM; MIC (Staphylococcus aureus [29]): 27.5 µM (≈ 15 µg/mL); MBC (Salmonella typhimurium [30]): 55 µM (≈ 30 µg/mL); MIC (Aspergillus versicolor [31]): 22 ×10⁻² mM; MIC (Micrococcus flavus [32]): 27.5 µM (≈ 15 µg/mL)
2 | CC1(C)c2ssc(=S)c2-c2cccc3c2N1C(=O)/C3=N/NC(N)=S | 30.6 | 30.6 | 15.2 | 76.4 (≈ 30 µg/mL) | 30.6 | 15.2 | 38.2 (≈ 15 µg/mL) | 76.4 (≈ 30 µg/mL) | 1.52 | 7.64 | 38.2 (≈ 15 µg/mL) | 38.2 (≈ 15 µg/mL) | 11.5 | 76.4 (≈ 30 µg/mL) | 76.4 (≈ 30 µg/mL) | 30.6 | 3.82 | 76.4 (≈ 30 µg/mL) | 38.2 (≈ 15 µg/mL) | 38.2 (≈ 15 µg/mL) | MBC (Listeria monocytogenes [21]): 76.4 µM (≈ 30 µg/mL); MFC (Trichoderma viride [22]): 3.82 ×10⁻² mM; MIC (Penicillium cyclopium [23]): 11.5 ×10⁻² mM; MIC (Aspergillus fumigatus [24]): 7.64 ×10⁻² mM; MBC (Pseudomonas aeruginosa [25]): 76.4 µM (≈ 30 µg/mL); MIC (Pseudomonas aeruginosa [26]): 38.2 µM (≈ 15 µg/mL); MFC (Aspergillus ochraceus [27]): 30.6 ×10⁻² mM; MFC (Aspergillus fumigatus [28]): 15.2 ×10⁻² mM; MIC (Staphylococcus aureus [29]): 38.2 µM (≈ 15 µg/mL); MBC (Salmonella typhimurium [30]): 76.4 µM (≈ 30 µg/mL); MIC (Aspergillus versicolor [31]): 11.5 ×10⁻² mM; MIC (Micrococcus flavus [32]): 38.2 µM (≈ 15 µg/mL)
